Results: ChEMBL document CHEMBL2146382, “Cytotoxic and antineoplastic activity of timosaponin A-III for human colon cancer cells” (J Nat Prod, 2011)
The source made the active and inactive calls. No cut-off for these calls is given here.

Assays:
HCT-15 [1] = test: Induction of apoptosis in human HCT15 cells assessed as DNA fragmentation at 5 to 20 uM after 24 hrs by agarose-gel electrophoresis; type: functional, cell-based
Procedure, shortened: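 HCT-15 cells seeded 1 × 10^6 per 100 mm dish, after 24 h given fresh medium with compound (0–20 μM) for 24 h; lysed in 50 mM Tris-HCl pH 7.5/20 mM EDTA/1% NP-40, RNase A then proteinase K digestion, ethanol/ammonium acetate precipitation; 4 μg DNA on 2% agarose, SYBR Gold stain.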

HCT-15 [2] = test: Antineoplastic activity against human HCT15 cells xenografted nude in BALB/c mouse assessed as inhibition of rate of tumor size at 2 mg/kg, ip 3 times a week for 4 weeks relative to control; type: functional; settings: HCT-15, ip, 672 h, route intraperitoneal
Procedure, shortened: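 HCT-15 cells (2 × 10^6 in 200 μL medium) implanted subcutaneously in flanks of BALB/c-nu (nu/nu) mice; dosing began at ca. 80 mm3 tumours; groups of five, randomized. 2 or 5 mg/kg given ip three times weekly in ethanol–cremophor–H2O (0.5:0.5:99), vehicle controls; caliper volume (3.14·L·W·H/6) three times weekly for 30 days; Ki-67 immunohistochemistry on tumour sections (1:250, 4 °C overnight, DAB, hematoxylin counterstain).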

HCT-15 [3] = test: Cell cycle arrest at G0/G1 phase in human HCT15 cells assessed as suppression of Rb ser807/811 phosphorylation at 5 to 20 uM after 12 to 24 hrs by Western blot analysis; type: functional, cell-based
Procedure, shortened: (§1)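 HCT-15 cells in RPMI/10% FBS exposed to test compound at various concentrations; lysates quantified by BCA, 30–50 μg protein run on 10% SDS-PAGE, transferred to PVDF, blocked 1 h in 5% milk/PBST, primary antibodies overnight at 4 °C, HRP anti-mouse IgG 1:1500 for 3 h at room temperature, ECL detection.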

HCT-15 [4] = test: Cell cycle arrest at G2/M phase in human HCT15 cells assessed as cyclin B1 down regulation at 5 to 20 uM after 12 to 24 hrs by Western blot analysis; type: functional, cell-based; procedure, shortened: as §1
HCT-15 [5] = test: Cell cycle arrest at M phase in human HCT15 cells assessed as suppression of CDC2 Tyr-15 phosphorylation at 5 to 20 uM after 12 to 24 hrs by Western blot analysis; type: functional, cell-based; procedure, shortened: as §1
HCT-15 [6] = test: Induction of apoptosis in human HCT15 cells assessed as increase in caspase-8 expression after 12 to 24 hrs by Western blot analysis; type: functional, cell-based; procedure, shortened: as §1
HCT-15 [7] = test: Induction of apoptosis in human HCT15 cells assessed as increase in caspase-3 expression after 12 to 24 hrs by Western blot analysis; type: functional, cell-based; procedure, shortened: as §1
HCT-116 = test: Growth inhibition of human HCT116 cells; type: functional, cell-based
Procedure, shortened: (§2)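 SRB assay: cells at 5 × 10^4 cells/mL were exposed to a concentration series for 3 days, fixed with 10% TCA and stained with sulforhodamine B. Survival was expressed as % of solvent-treated control and IC50 taken by nonlinear regression of % survival versus concentration. Media held 10% heat-inactivated FBS plus antibiotics: RPMI (HCT-15, HCT 116, HT-29), RPMI with 25 mM HEPES (SW480, SW620), DMEM (MRC-5, Hs68). Cultures were kept at 37 C, 5% CO2.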

HCT-15 [8] = test: Cell cycle arrest in human HCT15 cells assessed as accumulation at sub-G1 phase at 5 uM after 12 hrs using propidium-iodide staining by flow-cytometry (reference value: 5.2 %); type: functional
HCT-15 [9] = test: Cell cycle arrest in human HCT15 cells assessed as accumulation at G2/M phase at 10 uM after 12 hrs using propidium-iodide staining by flow-cytometry (reference value: 15.7 %); type: functional
HCT-15 [10] = test: Cell cycle arrest in human HCT15 cells assessed as accumulation at S phase at 5 uM after 24 hrs using propidium-iodide staining by flow-cytometry (reference value: 34.1 %); type: functional
HCT-15 [11] = test: Growth inhibition of human HCT15 cells; type: functional, cell-based; procedure, shortened: as §2

Q: Which results are given for C[C@H]1CC[C@@]2(OC1)O[C@H]1C[C@H]3[C@@H]4CC[C@@H]5C[C@@H](O[C@@H]6O[C@H](CO)[C@H](O)[C@H](O)[C@H]6O[C@@H]6O[C@H](CO)[C@@H](O)[C@H](O)[C@H]6O)CC[C@]5(C)[C@H]4CC[C@]3(C)[C@H]1[C@@H]2C [TIMOSAPONIN AIII]?
A: Activity (HCT-15 [1]): Active; inhibition in vivo at 2 mg/kg (HCT-15 [2]): 8.3%; Activity (HCT-15 [3]): Active; Activity (HCT-15 [4]): Active; Activity (HCT-15 [5]): Active; Activity (HCT-15 [6]): Active; Activity (HCT-15 [7]): Active; IC50 (HCT-116): 5.5 µM; Activity (HCT-15 [8]): 4.8%; Activity (HCT-15 [9]): 24.2%; Activity (HCT-15 [10]): 37%; IC50 (HCT-15 [11]): 6.1 µM
